Screens (PubChem BioAssay)
CaV13 ICDI inh – Primary screen for inhibitors of IQ motif and Ca2+-dependent inactivation inhibitor domain binding in CACNA1D, Förster resonance energy transfer in living cells, …; HEK cells, CFP/YFP FRET ICDI-IQ, plate reader, 10 min; percent FRET-ratio fall versus neutral wells; actives 0.098% (n = 340,000); inhibition, % at 12.3 µM;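 active means mean replicate inhibition of at least 30% and at least 1% of replicates passing that level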;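 further: 0% = median of the neutral control wells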
Arr AP2 block – inhibitors of beta-arrestin/AP2 binding, primary screen, biochemical, GPCR trafficking, flow cytometry; beta-arrestin 1 C-terminal peptide binding to AP2 beta2-adaptin appendage (human); FITC-arrestin peptide / GST-AP2 beads; AP2 beta2 appendage carries R879A mutation; inhibition, % at 10 µM; actives 0.31% (n = 340,000);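 active means inhibition above a set limit, near 3 SD of compounds lacking own fluorescence, cut at about 54% in these data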;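 further: plate controls were DMSO wells for no effect and 5 µM unlabelled arrestin peptide for full effect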
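System: GST-AP2 R879A bound to glutathione beads, E. coli-expressed. Also added: 50 nM FITC-arrestin peptide. Schedule: compound with beads 12 min RT, then probe 1 h RT. Signal: bead flow cytometry, FITC channel. Read-out basis: percent response.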
ADAM10 inh – human ADAM10 inhibitors, primary screen, biochemical, QFRET, HTS; Disintegrin and metalloproteinase domain-containing protein 10 (Homo sapiens), O14672; recombinant ADAM10, EDANS/DABCYL FRET peptide cleavage, 3 h; inhibition, % at 7 µM; actives 0.62% (n = 370,000);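 active means inhibition above a per-campaign cutoff equal to the mean of compounds falling between control-based bounds plus 3 SD, cut at about 20% in these data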;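 further: 0% = DMSO wells while the 100% control is not disclosed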
Target sequence (O14672 214-748 limits assumed): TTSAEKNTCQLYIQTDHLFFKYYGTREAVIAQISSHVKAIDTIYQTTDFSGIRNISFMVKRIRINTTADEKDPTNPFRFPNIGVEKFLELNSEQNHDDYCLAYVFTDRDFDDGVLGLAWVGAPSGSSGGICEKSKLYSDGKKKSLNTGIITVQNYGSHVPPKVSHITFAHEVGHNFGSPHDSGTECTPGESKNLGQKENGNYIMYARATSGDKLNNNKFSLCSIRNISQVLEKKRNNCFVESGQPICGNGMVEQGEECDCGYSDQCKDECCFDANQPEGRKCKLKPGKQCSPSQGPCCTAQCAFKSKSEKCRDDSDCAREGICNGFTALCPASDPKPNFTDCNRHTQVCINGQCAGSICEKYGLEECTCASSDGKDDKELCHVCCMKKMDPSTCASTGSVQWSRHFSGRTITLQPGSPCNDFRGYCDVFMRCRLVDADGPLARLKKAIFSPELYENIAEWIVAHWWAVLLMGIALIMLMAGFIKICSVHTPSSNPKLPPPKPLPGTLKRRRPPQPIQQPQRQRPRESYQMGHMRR
ADAM17 inh – ADAM17 inhibitors, primary screen, biochemical, QFRET; recombinant ADAM17, EDANS/DABCYL FRET peptide cleavage; inhibition, % at 6.95 µM; actives 0.83% (n = 370,000);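 active means inhibition above the mean of compounds lying between control limits plus 3 SD, set per campaign, cut at about 8.5% in these data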;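 further: 0% = DMSO-only wells as the low control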
FAS-TE inh – FAS thioesterase domain inhibitors, primary screen, biochemical, fluorescence intensity, uHTS. actives 0.67% (n = 360,000). inhibition, % at 15 µM. recombinant FAS-TE, OMFH fluorogenic substrate, fluorescence endpoint. Fatty acid synthase (Homo sapiens), P49327. AID 602261, 2012;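 active means compounds whose normalised, plate-corrected inhibition of enzyme fluorescence in the single-dose primary screen is 50% or more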;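 further: 0% = DMSO with enzyme and 100% = substrate without enzyme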
NRP1-CendR mod – modulators of CendR peptide binding to NRP-1, primary screen, biochemical, fluorescence polarization, uHTS | Neuropilin-1 (Homo sapiens), O14786 | actives 0.85% (n = 360,000) | inhibition, % at 25 µM | AID 602438, 2012 | FAM-RPARPAR peptide binding to NRP-1;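 active means inhibition or corrected inhibition above about 18%, plus a signal ratio from 0.5 to 1.5, limit read from the data, passing the limit was not always enough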
ADAM10 counter – ADAM10 inhibitors, counter-screen for ADAM17 exosite inhibitor project, biochemical, FRET, human ADAM10 | inhibition, % at 6.95 µM | recombinant ADAM10, EDANS/DABCYL FRET peptide cleavage, 3 h | AID 743256, 2014 | shares compounds with ADAM17 inh | actives 47% (n = 2,900);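 active means mean inhibition over the triplicate runs exceeds the activity threshold set in the earlier primary screen, cut at about 20% in these data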;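 further: 0% = DMSO wells and 100% = marimastat wells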
ADAM17 confirm – ADAM17 inhibitors, hit retest, confirmation, biochemical, QFRET peptide cleavage. shares compounds with ADAM17 inh. recombinant ADAM17, EDANS/DABCYL QFRET peptide cleavage. inhibition, % at 6.95 µM. actives 65% (n = 2,900);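 active means mean inhibition across replicates above the hit cutoff set in the primary screen, cut at about 8.5% in these data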;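 further: 0% = DMSO wells and 100% = marimastat wells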
* = called active by the depositor; . = no result given. Most compounds without a hit are left out; they make up all but 2.9% or so of the library.

SMILES	CaV13 ICDI inh	Arr AP2 block	ADAM10 inh	ADAM17 inh	FAS-TE inh	NRP1-CendR mod	ADAM10 counter	ADAM17 confirm
CCCCC1CCC(C(=O)N(CCOC)c2c(N)n(CC(C)C)c(=O)[nH]c2=O)CC1 (centres undefined)	-11.2	-16.0	-9.1	9.3*	-9.0	5.9	2.9	4.0
CC(C)(C)c1ccc(-c2nc(NCc3cccnc3)c3ccccc3n2)cc1	-6.3	-1.5	13.2	12.5*	44.8	-33.9	18.4	12.2*
c1ccc(Cc2cnc(N3CCN(Cc4ccc5c(c4)OCCO5)CC3)nc2)cc1	-7.2	.	5.5	10.6*	.	.	3.0	3.8
COc1ccc(NC(=O)C(c2ccc(C)cc2)N(C)C(=O)Cc2cccs2)cc1 (centres undefined)	-4.8	-3.8	7.3	9.0*	12.2	8.2	2.1	6.2
CCc1cc(-c2n[nH]c(C)c2-c2ccccc2Cl)c(O)cc1OC	-3.0	-4.5	16.8	8.7*	-16.5	-7.5	32.3*	15.7*
Cc1c(N=C2C=C(Br)C(=O)C(Br)=C2)c(=O)n(-c2ccccc2)n1C	-4.3	16.2	-22.6	-14.6	1.6	-8.9	.	.
Clc1ccc(Sc2cnc3ccccc3n2)cc1	.	7.1	-8.9	-4.3	9.2	8.6	.	.
CC(NC(=O)COC(=O)C1(C)CC1(Cl)Cl)c1ccccc1 (centres undefined)	-2.6	-2.0	1.8	8.8*	-5.8	-14.2	30.1*	9.5*
COCCN1C=C2C(=O)C(C)(OC(=O)c3cccs3)C(=O)C=C2C=C1CCCC(=O)OC (centres undefined)	-11.5	35.1	-5.5	-6.9	-11.1	2.9	.	.
CC(C)CN1C(=O)CN(S(C)(=O)=O)CC1(C)C(=O)NC(C)C (centres undefined)	-14.7	.	-13.7	-2.5	.	3.7	.	.
COc1ccc(NC(=O)C2Cc3c(-c4ccccc4Oc4ccccc4)ccnc3O2)cc1 (centres undefined)	-3.6	.	17.8	9.6*	23.8	-12.0	17.9	7.2
Cc1ccc(CN2C(=O)c3ccccc3C2C(=O)NCC2CCCO2)cc1 (centres undefined)	-5.5	-6.0	5.6	-1.8	-13.5	8.8	.	.
Cc1ccc(NC(=O)c2ccc(Nc3c([N+](=O)[O-])cc([N+](=O)[O-])cc3[N+](=O)[O-])cc2)cc1	-4.8	-7.3	16.6	10.2*	17.6	10.7	23.3*	12.2*
Cc1ccc(SCc2nc(N)nc(Nc3ccccc3C)n2)cc1C	-4.9	10.5	17.1	9.2*	10.1	-1.5	0.7	2.1
Cc1cccc(CCNC(=O)c2ccc(Sc3ccccc3Cl)c([N+](=O)[O-])c2)c1	.	.	-0.5	1.4	.	.	.	.
COc1ccc(N2CCN(C3CCCN(C(=O)CN4CCCCC4=O)C3)CC2)cc1 (centres undefined)	-3.2	20.9	-0.9	4.8	-8.5	-1.6	.	.
O=C(CCn1cncn1)N1CCCC(N2CCN(c3cccc(C(F)(F)F)c3)CC2)C1 (centres undefined)	.	-7.4	-7.0	4.3	1.4	22.5	.	.
CC1(C(=O)NCC2CC2)CCN1C(=O)C1(c2ccccc2)CC1 (centres undefined)	-4.9	.	0.2	-0.1	-6.6	1.1	.	.
